The source of these data is publication PMC8251533 (Clinical Pharmacology in Drug Development, 2021).

A short description of series [1]: SNAC plasma pharmacokinetics after a single dose of oral semaglutide. The series is classed as in vivo, human. Conditions: for Median tmax,SNAC: plasma, LC-MS/MS. In a few lines: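 Two-period randomized crossover in 26 fasting healthy men. Each received one 10 mg tablet (coformulated with 300 mg absorption enhancer), upright, between 8 and 11 am, with 50 or 240 mL water. Fasting continued ≥4 h, with 200 mL water at 2 h. Plasma was drawn predose and 10 min–6 h and assayed by protein precipitation LC-MS/MS. Trapezoidal AUC0-6h used actual times. AUC and Cmax were log-transformed; mixed model had volume and period fixed, subject random.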

Series [2] is described as follows: Semaglutide plasma pharmacokinetics after a single dose of oral semaglutide. The class given is in vivo, human. In a few lines:
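Same crossover, dosing and fasting. Plasma was drawn predose and 0.5–24 h and analysed by LC-MS/MS (LLOQ 0.73 nmol/L). Trapezoidal AUC0-24h was used; log-transformed mixed models (volume, period fixed; subject random) allowed left-censoring. For correlation, log PK was modelled against log time to complete tablet erosion, assessed by gamma scintigraphy of ¹¹¹In-labelled tablets. 2^β gave the fold change per doubling. All-below-LLOQ profiles were imputed from 0.5×LLOQ.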

The mark [3] stands for this setting: single oral semaglutide tablet with 300 mg SNAC, fasting healthy men.
[4] abbreviates: linear mixed model, log-transformed.

Consider `O=C([O-])CCCCCCCNC(=O)c1ccccc1O.[Na+]` [SNAC, sodium N‐(8‐[2‐hydroxybenzoyl]amino) caprylate], for which the “Median tmax,SNAC” value in series [1] (50 mL water) stood at 18 min. Besides, in series [1] (240 mL water), the “Median tmax,SNAC” value stood at 18 min. In addition, in series [1] (setting [3]), the “AUC0-6h,SNAC, lower with 50 versus 240 mL water” value is given as 19% and the “Cmax,SNAC, lower with 50 versus 240 mL water” value is reported as 38%.

With `CC[C@H](C)[C@H](NC(=O)[C@H](Cc1ccccc1)NC(=O)[C@H](CCC(=O)O)NC(=O)[C@H](CCCCNC(=O)COCCOCCNC(=O)COCCOCCNC(=O)CC[C@H](NC(=O)CCCCCCCCCCCCCCCCC(=O)O)C(=O)O)NC(=O)[C@H](C)NC(=O)[C@H](C)NC(=O)[C@H](CCC(N)=O)NC(=O)CNC(=O)[C@H](CCC(=O)O)NC(=O)[C@H](CC(C)C)NC(=O)[C@H](Cc1ccc(O)cc1)NC(=O)[C@H](CO)NC(=O)[C@H](CO)NC(=O)[C@@H](NC(=O)[C@H](CC(=O)O)NC(=O)[C@H](CO)NC(=O)[C@@H](NC(=O)[C@H](Cc1ccccc1)NC(=O)[C@@H](NC(=O)CNC(=O)[C@H](CCC(=O)O)NC(=O)C(C)(C)NC(=O)[C@@H](N)Cc1cnc[nH]1)[C@@H](C)O)[C@@H](C)O)C(C)C)C(=O)N[C@@H](C)C(=O)N[C@@H](Cc1c[nH]c2ccccc12)C(=O)N[C@@H](CC(C)C)C(=O)N[C@H](C(=O)N[C@@H](CCCNC(=N)N)C(=O)NCC(=O)N[C@@H](CCCNC(=N)N)C(=O)NCC(=O)O)C(C)C` [semaglutide], in series [2] (setting [4]), the “2^β, estimated fold change in AUC0-24h,semaglutide if time to CTE is doubled” value is “approximately 2”; the “2^β, estimated fold change in Cmax,semaglutide if time to CTE is doubled” value is “approximately 2”; the “2^β, estimated fold change in tmax,semaglutide if time to CTE is doubled” value is given as about 1.5. Further, in series [2] (single 10 mg oral semaglutide), the “AUC0-24h,semaglutide, higher with 50 versus 240 mL water” value is recorded as “approximately 70%” and the “Cmax,semaglutide, higher with 50 versus 240 mL water” value is reported as “approximately 70%”.
